Screens deposited in PubChem BioAssay by several laboratories.
An excerpt weighted towards active compounds, which were near 1.8% of everything screened.
TCR-CD3 inh: inhibitors of human TCR-CD3 interaction, primary screen, biochemical, fluorescence, TAMRA-labeled TCR probe | hit rate 0.37% among 360,000 | T-cell receptor (TCR) | AID 651800, 2012 | inhibition, % at 9.4 µM; in the data active = inhibition above about 19%;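 note: recombinant mutant TCR 2C K166C tagged with TAMRA read by polarization; 0% = receptor in buffer alone and 100% = receptor with positive control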
HTRA1 inhibitor: HTRA1 serine protease inhibitors, primary screen, biochemical, fluorescence polarization, HTS; Q92743; recombinant HTRA1, FP-rhodamine activity-based probe; inhibition, % at 5.96 µM; hit rate 0.5% among 340,000; in the data active = inhibition above about 36%;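 note: 0% = enzyme with DMSO and 100% = wells lacking enzyme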
ABHD4 inh: ABHD4 inhibitors, primary screen, biochemical, fluorescence polarization, mouse. purified mABHD4, FP-Rh probe fluorescence polarization. inhibition, % at 8.92 µM. hit rate 0.54% among 370,000. AID 720543, 2013;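 active = inhibition exceeding the mean over every tested compound plus 3 SD, cut at about 30% in these data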;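 note: 0% = plate median of compound wells and 100% = S159A mutant with DMSO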
Target sequence (Q8VD66 whole entry, looked up): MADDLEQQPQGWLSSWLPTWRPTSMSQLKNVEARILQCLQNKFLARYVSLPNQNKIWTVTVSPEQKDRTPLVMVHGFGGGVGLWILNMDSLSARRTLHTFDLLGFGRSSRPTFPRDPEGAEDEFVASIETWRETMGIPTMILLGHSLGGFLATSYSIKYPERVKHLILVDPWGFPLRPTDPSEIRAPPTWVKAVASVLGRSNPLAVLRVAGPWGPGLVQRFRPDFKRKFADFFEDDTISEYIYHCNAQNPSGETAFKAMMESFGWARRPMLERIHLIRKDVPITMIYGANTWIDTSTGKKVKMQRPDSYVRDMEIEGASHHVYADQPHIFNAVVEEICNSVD
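Test system: mABHD4 protein; Read-out basis: % inhibition; Incubation: 45 min + 60 min at 25 °C; Repeats: single replicate; Technique: fluorescence polarization with parallel and perpendicular emission, 525/598 nm; Compound: 8.92 µM, single dose; Benchmarks: full inhibition S159A mutant plus DMSO, zero as sample-well median.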
SIAE inh: human SIAE inhibitors, primary screen, biochemical, fluorescence polarization, FP-Rh probe, 1536-well HTS; Sialate O-acetylesterase (Homo sapiens), Q9HAT2; SIAE FP-Rh probe binding; inhibition, % at 9.66 µM; hit rate 0.69% among 370,000; AID 1053197, 2014;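 active = inhibition above a cutoff: mean of compounds within the control limits plus 3 SD of those, cut at about 17% in these data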;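 note: 0% = plate median of compound wells and 100% = probe without SIAE protein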
ARNT TACC3 PPI: disruptors of ARNT/TACC3 protein interaction, primary screen, biochemical, AlphaScreen, single concentration; Transforming acidic coiled-coil-containing protein 3 (Homo sapiens), Q9Y6A5; AlphaScreen His-ARNT PAS-B/GST-TACC3 binding, luminescence; TACC3 fragment carries E629A point mutation; inhibition, % at 9.99 µM; hit rate 0.66% among 390,000; AID 623870, 2012;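 active = mean inhibition of replicates at least 50% and at least half of replicates each reaching 50%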;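 note: 0% = complete ARNT plus TACC3 wells and 100% = ARNT alone without TACC3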
ABHD4 confirm: ABHD4 inhibitors, retest, confirmation, biochemical, fluorescence polarization, mouse. shares compounds with ABHD4 inh. purified mABHD4, FP-Rh probe fluorescence polarization. inhibition, % at 8.92 µM. hit rate 55% among 1,800;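 active = mean inhibition across replicates above the hit cutoff set in the primary screen, cut at about 30% in these data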;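 note: 0% = wild-type ABHD4 with DMSO and 100% = catalytically dead S159A mutant with DMSO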
Numbers without * were called inactive; / = no result given; ! = a repeat was not active.

SMILES	TCR-CD3 inh	HTRA1 inhibitor	ABHD4 inh	SIAE inh	ARNT TACC3 PPI	ABHD4 confirm
CCCCNc1c(-c2ccc(OC)c(SC(C)CC)c2)nc2ccc(C)cn12 (configuration not stated)	-5.2	-11.7	34.1*!	11.7	14.4	38.2*
O=c1c(CN2CCN(c3ccccn3)CC2)coc2ccccc12	0.1	1.8	0.7	0.9	0.9	/
COc1ccccc1NS(=O)(=O)c1ccc(O)c(C(=O)OCc2cccc([N+](=O)[O-])c2)c1	1.1	-11.5	31.7*	-2.0	0.3	38.0*
CCc1cccc(NC(=O)Cn2cc3c(n2)CCCC3)c1	0.1	-9.5	-7.1	0.2	-31.4	/
O=C(N/N=C/c1ccc([N+](=O)[O-])s1)c1ccccc1	2.1	22.0	0.9	0.3	-3.1	/
C[C@@H]1CN([C@@H](C)CO)S(=O)(=O)c2ccc(-c3cccnc3)cc2O[C@H]1CN(C)C(=O)NC1CCCCC1	/	/	/	/	-2.3	/
CCOC(=O)NC1(NCC(C)C)Oc2ccccc2O1	5.0	17.3	33.3*	8.1	-2.6	2.9
COC(=O)N(C)C[C@@H]1OCc2ccccc2-c2ccccc2C(=O)N([C@@H](C)CO)C[C@H]1C	/	/	/	/	-0.5	/
Cc1ccc(CN2C(=O)N/C(=C\c3ccc(-c4ccc(C(=O)O)cc4C)o3)C2=O)cc1	6.4	5.2	42.9*	-0.1	-1.8	39.7*
O=C(Nc1ccccn1)C(=O)Nc1ccccn1	-0.1	3.3	0.0	2.9	-6.0	/
Nc1ccc(O)cc1C(=O)OCC(=O)C12CC3CC(CC(C3)C1)C2	-5.9	25.8	52.4*	6.6	-6.7	35.3*
Brc1ccc(-c2csc(N3CCC(c4ccccc4)C3)n2)cc1 (configuration not stated)	5.1	0.9	-2.7	4.0	8.5	/
C[C@@H]1CN([C@H](C)CO)C(=O)c2cc(/C=C/c3ccccc3)cnc2O[C@H]1CN(C)Cc1ccccc1	/	/	/	/	1.0	/
C[C@@H]1C[C@H]2[C@@H](Cc3ccccc3)C(=O)N3[C@H](c4ccccc4)[C@H](C)C[C@H]3[C@@H](Cc3ccccc3)C(=O)N2[C@@H]1c1ccccc1	/	/	50.0*	9.0	/	39.5*
CNC[C@@H]1OCCCC[C@@H](C)Oc2ccc(NC(=O)CCCN(C)C)cc2C(=O)N([C@@H](C)CO)C[C@H]1C	/	/	/	/	-0.4	/
CC1(C)CC(=O)C/C(=N/Nc2nc3ccccc3s2)C1	-2.3	21.2	30.2*	11.3	/	26.6
C[C@H](CO)N1C[C@H](C)[C@@H](CN(C)C(=O)Nc2ccccc2)Oc2ccc(NS(=O)(=O)c3ccc(Cl)cc3)cc2C1=O	/	/	/	/	-1.1	/
O=C(CNc1ccc2ccccc2c1)N/N=C/c1ccccn1	-2.2	/	39.3*	14.8	/	12.0
Cc1ccc(NC(=S)NNc2ccc([N+](=O)[O-])cc2S(=O)(=O)Nc2ccccc2C(=O)O)cc1C	6.4	15.3	46.3*	13.8	7.3	85.3*
[O-]C(=C(C(=S)Nc1cccc2ccccc12)[n+]1cccc(CO)c1)c1ccc(Cl)s1	-0.5	9.4	30.4*	4.7	1.0	62.8*
COc1cc(CCCN2CCNC[C@@H]2c2ccccc2)cc(OC)c1OC	-0.3	-4.2	-7.7	16.3	11.7	/
[O-]/C(=C(\C(=S)Nc1cccc2ccccc12)[n+]1ccccc1)c1ccc(Cl)s1	-5.2	-4.9	18.2	2.0	9.1	/
CC1=CC2(O)OCCN(CCO)C2=CC1=O (configuration not stated)	9.9	11.0	30.2*	-0.1	22.3	6.3
NC(=O)c1ccsc1NC(=O)c1ccc([N+](=O)[O-])o1	0.7	4.3	49.8*	8.8	12.7	56.3*
Oc1ccc(Nc2nc(-c3ccc4ccccc4c3)cs2)cc1	-0.8	32.1	6.3	9.4	-8.6	/
SMILES	TCR-CD3 inh	HTRA1 inhibitor	ABHD4 inh	SIAE inh	ARNT TACC3 PPI	ABHD4 confirm
Cn1cnnc1Sc1ccc(/C=C(\CCC(=O)O)c2nc3ccccc3s2)cc1[N+](=O)[O-]	0.7	1.3	1.8	-5.8	3.2	/
CC(=O)Nc1cc(NC(C)=O)cc(C(=O)OCC(=O)c2ccc3c(c2)NC(=O)CO3)c1	-1.8	-3.1	45.9*	-3.6	-5.9	7.5
Cc1cc(C(=O)N/N=C/c2ccccn2)n[nH]1	3.6	-0.8	1.7	-11.3	/	/
COc1ccc(S(=O)(=O)Nc2ccc3c(c2)C(=O)N([C@H](C)CO)C[C@@H](C)[C@@H](CN(C)C(=O)C2CCCCC2)OCCCC[C@H](C)O3)cc1	/	/	/	/	-7.8	/
CCCn1c(/C=N/Nc2nc3ccccc3[nH]2)nc2ccccc21	-5.2	34.2	13.8	12.6	4.0	/
COc1ccc(Cl)cc1NC(=O)NNC(=O)c1ccccn1	-17.4	1.9	39.7*	3.3	26.8	29.2
Cc1ccccc1S(=O)(=O)NNC(=O)C(=O)NNc1ccccn1	-2.0	6.0	34.9*	-3.9	70.2*	33.3*
COc1cc(O)cc2cc3c(c(O)c12)C(=O)CC(C)(O)O3 (configuration not stated)	13.5	10.7	38.1*	6.8	/	11.1
CCCCCCCN(c1ccccc1)[C@@H]1C[C@H]2CCCC(=O)N3CC[C@@H](C1)[C@@H]23	-4.2	-14.5	30.9*	5.2	4.7	53.3*
COC(=O)COc1ccc(C2Nc3c(Cl)ccc(C(=O)O)c3C3C=CCC32)cc1 (configuration not stated)	15.8	28.4	35.6*	-6.8	19.1	19.7
O=C(C[C@@H]1CC[C@H](NC(=O)c2ccncc2)[C@@H](CO)O1)NCC1CC1	/	/	/	/	-7.1	/
F[B-](F)(F)c1cc2ccccc2s1	7.2	2.4	86.7*	1.8	-6.1	72.0*
COc1ccc2c(/C=N/Nc3ccc(C(=O)O)cc3)c[nH]c2c1	5.2	3.2	50.0*	-5.2	16.8	35.6*
CO[C@H]1CN(C)C(=O)c2ccc(NC(=O)C3CCOCC3)cc2OC[C@H](C)N(Cc2cccnc2)C[C@H]1C	/	/	/	/	-10.8	/
CN(C)CC(=O)Nc1ccc2c(c1)[C@H]1C[C@@H](CC(=O)NCc3cccnc3)O[C@@H](CO)[C@H]1O2	/	/	/	/	-2.5	/
